# ERAP1 inh: ERAP1 (human) enzyme inhibition; hit rate 0.15% among 340,000; recombinant ERAP1, Leu-AMC fluorescence, 60 min; inhibition, % at 10.7 µM; Q9NZ08;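 active = mean replicate inhibition of at least 30%, or all replicates individually reaching that 30% level; inactive = mean below 30% and not every replicate reaching it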;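 also: 0% = neutral control wells and 100% = L-leucinethiol positive control wells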
# ARNT TACC3 PPI: disrupts binding between human ARNT and TACC3. Q9Y6A5. AlphaScreen His-ARNT PAS-B/GST-TACC3 binding, luminescence; TACC3 fragment carries E629A point mutation. inhibition, % at 9.99 µM. hit rate 0.66% among 390,000. AID 623870;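 active = mean inhibition of replicates at least 50% and at least half of replicates each reaching 50%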;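 also: 0% = complete ARNT plus TACC3 wells and 100% = ARNT alone without TACC3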
# CASP6 VEID inh: inhibitors of human caspase-6. P55212. purified caspase-6, Z-VEID-R110 cleavage fluorescence. inhibition, % at 12.5 µM. hit rate 0.53% among 350,000. AID 686996;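 active = mean inhibition across replicates at least about 35%, with every replicate also reaching that limit, limit read from the data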;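 also: 0% = median of neutral control wells and 100% = no fluorescence left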
# Target sequence (P55212 24-179 limits assumed): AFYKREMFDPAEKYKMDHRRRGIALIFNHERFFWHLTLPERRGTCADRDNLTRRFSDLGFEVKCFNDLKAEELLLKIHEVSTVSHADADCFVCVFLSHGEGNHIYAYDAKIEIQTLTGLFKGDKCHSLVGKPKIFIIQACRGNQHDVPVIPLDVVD
# Target sequence (P55212 194-293 limits assumed): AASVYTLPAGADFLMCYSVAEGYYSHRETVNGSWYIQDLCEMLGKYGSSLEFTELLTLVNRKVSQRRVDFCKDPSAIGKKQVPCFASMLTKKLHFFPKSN
# PGC1a acetyl inh: modulators of PGC1a acetylation | hit rate 0.17% among 350,000 | U2OS PGC1a acetylation, AlphaScreen anti-acetyl-lysine; with virally co-expressed GCN5 acetyltransferase | AID 651687 | inhibition, % at 15.6 µM;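 active = every replicate shows inhibition of at least 40%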;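 also: 0% = neutral control wells and 100% = positive control wells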
# rRNA inh HTS: selective bacterial rRNA inhibition in E. coli; E. coli WT GFP vs humanized-ribosome RFP mutants, fluorescence, 24 h; active compounds read low; DMSO median 0, no signal -100; GFP signal change (wild-type ribosome), % (no concentration beside the values); hit rate 1.6% among 350,000; AID 720706;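 active = significant combined selectivity score with lowered wild-type GFP, culture density cut under 30%, mutant RFP and density less affected; inactive = any of these conditions unmet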
# S100A4 inh HTS: blocks human S100A4 binding to myosin IIA peptide; hit rate 0.14% among 360,000; S100A4/TAMRA-MyoIIA peptide fluorescence polarization; AID 652163; inhibition, % at 10.7 µM; P26447;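 active = mean inhibition of at least 70% across replicates, with every replicate also reaching that level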
# Target sequence (P26447 whole entry, looked up): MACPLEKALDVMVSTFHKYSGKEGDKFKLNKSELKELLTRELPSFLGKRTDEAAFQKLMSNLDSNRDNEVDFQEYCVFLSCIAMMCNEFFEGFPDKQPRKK
#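 System – human S100A4 monomer protein, biochemical binding assay · Buffer or medium – Calcium-containing HEPES buffer, pH 7.2 · Timing – 5 min between mix addition and reading · Also added – TAMRA-labelled myosin IIA heavy-chain peptide probe, 5 nM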
# * = called active by the depositor; · = no result shown. This is a sample that favours compounds with a hit; in the whole collection about 2.4% have one here.
SMILES,ERAP1 inh,ARNT TACC3 PPI,CASP6 VEID inh,PGC1a acetyl inh,rRNA inh HTS,S100A4 inh HTS
CCC(c1ccccc1)C(CC)c1cc(O)c(O)c(O)c1 (stereo not drawn),-5.2,4.7,17.5,-14.4,-26.1*,-5.7
N#Cc1ccc(NC(=O)Cn2c3[n+](c4ccc(C(F)(F)F)cc42)CCCCC3)cc1,63.5*,0.2,4.1,·,-1.3,0.9
CCC1(c2ccccc2)NC(=O)N(CC(=O)NCc2ccccc2OC)C1=O (stereo not drawn),1.8,-2.3,-3.3,-7.3,3.0,1.1
COc1ccc(C(=O)c2cc([N+](=O)[O-])ccc2N2CCOCC2)cc1,1.8,8.1,-2.9,·,-19.1*,-3.0
COc1cccc(-c2ccc3c(c2)[C@H]2[C@H](CCN2C(=O)c2ccc4c(c2)OCO4)[C@H](CO)N3C)c1,0.3,-10.2,-0.1,-8.5,2.1,98.0*
CCCN(C)C[C@@H]1OCCCC[C@H](C)Oc2ccc(NC(=O)NC3CCCCC3)cc2C(=O)N([C@@H](C)CO)C[C@@H]1C,1.3,10.0,1.3,1.6,0.8,3.3
COC1(OC)N=C(N)C2(C#N)C(c3ccccc3)NC(C)=CC12C#N (stereo not drawn),·,57.2*,·,-0.5,·,·
O=C(Nc1nnc(C2CC2)o1)c1ccc(S(=O)(=O)N2CCCc3ccccc32)cc1,0.6,47.9*,-2.5,-7.0,-55.0,2.4
CCN(Cc1ccccc1)c1ccc(/C=N/NS(=O)(=O)c2ccc(C)c([N+](=O)[O-])c2)cc1,-0.8,-5.5,5.3,·,-33.5*,-5.1
O=C(Cc1ccccn1)N[C@@H]1C=C[C@H](CC(=O)N2CCCCC2)O[C@@H]1CO,-1.5,17.1,1.3,1.9,3.4,0.2
Cc1c(Cl)c(C(F)F)nn1CC(=O)NC1C(=O)N2C(C(=O)O)=C(CSc3nnnn3C)CSC12 (stereo not drawn),1.2,-5.8,38.3*,·,17.0,-5.2
COc1cccc(/C=N/NC(=O)c2ccc(CN3c4cccc5cccc(c45)S3(=O)=O)cc2)c1,3.6,-2.4,-2.0,0.3,7.5,-0.3
C[C@@H]1CCCCO[C@@H](CN(C)S(=O)(=O)c2cn(C)cn2)[C@@H](C)CN([C@H](C)CO)C(=O)c2cc(NS(=O)(=O)c3ccc(Cl)cc3)ccc2O1,-6.8,4.0,-1.9,3.8,1.5,103.1*
Cc1nn(-c2ccccc2)c(C)c1NC(=O)COc1ccc2ccccc2c1,-0.6,-2.7,10.5,-5.6,-19.6*,-0.3
NC(=O)c1ccc(NC(=O)COC(=O)/C=C/c2ccc(Br)o2)cc1,1.4,-25.2,80.2*,10.9,·,-0.8
C/C(=N\NC(=O)c1cccc(Br)c1)c1ccccn1,4.7,45.0*,0.5,·,-51.9,-3.9
Cn1cnc(S(=O)(=O)N[C@H]2CC[C@H](CC(=O)Nc3ccccc3)O[C@@H]2CO)c1,1.2,-6.5,-1.5,10.3,2.3,-5.9
Nc1nc(N)c2sc3nc4c(cc3c2n1)CCC4,·,76.1*,·,14.4,·,·
CCC(=O)Nc1ccc2c(c1)C(=O)N(C)C[C@@H](OC)[C@@H](C)CN[C@@H](C)CO2,3.7,-1.9,-6.2,6.7,1.1,1.7
Cc1ccc(S(=O)(=O)N(C)C[C@H]2OCCCC[C@H](C)Oc3ccc(NS(=O)(=O)c4cn(C)cn4)cc3C(=O)N([C@H](C)CO)C[C@@H]2C)cc1,2.3,-7.6,-0.4,-10.7,-2.7,5.2
O=C(CCN1C(=O)/C(=C\C=C\c2ccccc2)SC1=S)Nc1cccc(C(=O)O)c1,-2.1,-3.5,9.4,0.4,0.8,-7.4
Brc1ccc(-c2cn3c(n2)CCc2ccc4cccnc4c2-3)cc1,·,47.2*,·,-12.9,·,·
O=C1NC(=O)/C(=C\c2ccc(Cl)cc2Cl)N1,1.7,-7.2,3.6,4.5,-19.5*,0.9
CCc1nnc(NS(=O)(=O)c2ccc(NC(=O)c3ccc(Cl)cc3)cc2)s1,-2.6,0.9,2.8,0.5,-16.9,0.8
NC(=S)Nc1cccc2cccnc12,4.1,0.4,0.7,·,18.9,-5.4
SMILES,ERAP1 inh,ARNT TACC3 PPI,CASP6 VEID inh,PGC1a acetyl inh,rRNA inh HTS,S100A4 inh HTS
CN(C)C(=O)c1cc2c(c(-c3cccc(-c4ccccc4)c3)n1)[C@H](CCO)N([S@@](=O)C(C)(C)C)C2,1.0,·,2.6,-1.2,-3.8,-37.3
FC(F)(F)c1ccc(Cl)c(-n2c(-c3ccco3)n[nH]c2=S)c1,0.9,-1.9,1.2,·,-5.4,-4.4
N=C1/C(=C\c2ccc(-c3cccc(C(=O)O)c3)o2)C(=O)N=C2SC=C(c3ccccc3)N12,-1.1,0.5,49.5*,-3.4,-30.3,0.3
O=C(CCN1CCCCC1)N[C@@H]1C=C[C@H](CC(=O)N2CCC(Cc3ccccc3)CC2)O[C@@H]1CO,-4.5,6.4,1.1,-8.1,0.1,4.8
COCCn1c(-c2ccc(Cl)cc2)cnc1SCC(=O)NCCc1ccc(OC)c(OC)c1,1.5,11.2,6.6,·,-21.6*,-0.5
O=C(c1cc(COc2c(F)cccc2F)on1)N1C[C@H]2CC[C@H]1C2,0.7,-6.1,-3.4,11.5,-20.4*,-6.2
COCCN(C(=O)COC(=O)Cc1coc2cc(C)ccc12)c1c(N)n(Cc2ccccc2)c(=O)[nH]c1=O,-0.1,1.7,51.8*,·,10.9,-1.9
C[C@H]1CN([C@@H](C)CO)S(=O)(=O)c2ccc(C3=CCCC3)cc2O[C@H]1CN(C)C(=O)C1CCCCC1,0.7,-2.7,-5.4,-0.9,-12.1,-4.0
COc1cccc(CNc2ccc3c(c2)ncn3C(C)C)c1OC,6.6,-3.4,-0.1,5.0,-21.0*,14.6
C=CCOC(=O)[C@H]1[C@@H]2C(=O)O[C@@H](c3ccccc3)[C@@H](c3ccccc3)N2[C@@H](c2ccc(OCCOC(=O)[C@H]3C[C@H]4C(=O)N5CCC[C@H]5C(=O)N4[C@H]3c3cccc(OCCO)c3)cc2)[C@]12C(=O)Nc1ccccc12,1.6,8.5,1.7,21.4,·,25.2
Cc1c(O)ccc2c(CN(C)Cc3ccccc3)cc(=O)oc12,·,-1.9,7.1,2.9,-25.5*,6.0
COc1cc(/C=N/Nc2nc3ccccc3[nH]2)cc(OC)c1O,·,24.8,·,·,·,·
COCC#Cc1ccc([C@H]2[C@@H](CO)N3C(=O)CN(C(=O)CN4CCOCC4)C[C@H]23)cc1,-1.2,·,0.7,-6.3,2.0,2.4
CCCC(=O)Nc1ccc2c(c1)OC[C@H](C)N(Cc1ccccn1)C[C@H](C)[C@H](OC)CN(C)C2=O,13.1,6.3,-1.3,-2.0,-2.0,14.9
FC(F)(F)COc1nc(N/N=C/c2cccnc2)nc(N2CCCCC2c2ccccn2)n1 (stereo not drawn),-1.2,2.7,0.1,-6.3,-33.4*,26.4
O=C(NCCCn1ccnc1)c1ccncc1,·,-4.9,·,-7.0,·,·
O=C(CCc1ccccc1)c1nnc(-c2ccccc2)o1,0.9,-14.3,-1.4,16.9,-23.1*,-0.1

# Screening results (PubChem BioAssay)
